Screening results as filed in PubChem.
Sampled rows, rich in hits. Any-hit rate of the full collection: about 1.3%.
Diaph act CS: diaphorase activation or chemical reduction counter-screen; Diaphorase/resazurin coupled assay, resorufin fluorescence, 16 min; hits give high values; 1 = vehicle wells, 0 = NADH-free wells; activation factor at 20 µM; hit rate 0.005% among 190,000; AID 1229;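 active = diaphorase activity raised at least twofold by the compound at 20 µM; inactive = activation factor below 2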
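Test system: Clostridium kluyveri diaphorase, purified enzyme; input: enzyme 0.07 U/mL final; buffer or medium: 50 mM HEPES pH 7.4 with 4.542 mM MgCl2, 0.005% Tween 20; also added: 0.114 mM NADH and 0.1 mM resazurin, final amounts; schedule: 16 min enzyme reaction, ambient temperature; technique: fluorescence of resorufin, 544 nm excitation, 590 nm emission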
PfGluPho inh: PfG6PD (Plasmodium falciparum) enzyme inhibition; hit rate 0.78% among 350,000; inhibition, % at 20 µM; PfGluPho enzyme, NADPH resazurin-diaphorase fluorescence;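 active = inhibition reaching at least a set limit at 20 µM in the primary screen, cut at about 59% in these data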
Diaphorase inh: diaphorase inhibition or chemical oxidation counter-screen | diaphorase resazurin-to-resorufin fluorescence, NADH, 16 min; bacterial (C. kluyveri) enzyme, not human | hit rate 0.69% among 190,000 | AID 1217 | inhibition, % at 20 µM;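 active = primary screen inhibition at 20 µM above a set limit, cut at about 50% in these data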
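Benchmarks: positive control wells lacking NADH, neutral wells with DMSO only. System: bacterial diaphorase enzyme (C. kluyveri). Input: 0.14 U/mL diaphorase, enzyme working solution. Detection: resorufin fluorescence, excitation 544 nm, emission 590 nm. Times: 16-min room-temperature incubation before reading.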
G6PDH counter: inhibits Leuconostoc G6PDH, flagging false hits in G6PDH-based assays. AID 1020. hit rate 0.12% among 200,000. inhibition, % at 5 µM. Purified L. mesenteroides G6PDH, diaphorase/resazurin coupled fluorescence, 45 min; in the data active = inhibition above about 50%
HKDC1 inh: HKDC1 (human) hexokinase inhibition. hit rate 0.16% among 340,000. recombinant HKDC1, G6PDH/diaphorase resazurin coupled fluorescence. Q2TB90. inhibition, % at 20 µM. AID 493160;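 active = inhibition above about 35% when tested at 20 µM, limit read from the data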
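Test system: Recombinant HKDC1 (HK5) hexokinase enzyme, produced in-house | Input: HKDC1 at 5 µg/mL | Buffer or medium: Tris pH 8.0 buffer with MgCl2, Tween-20, BSA, BME | Schedule: 90 min reaction incubation at room temperature, dark | Technique: Resazurin-to-resorufin fluorescence via G6PDH and diaphorase coupling, 525/613 nm | Controls: DMSO wells with and without enzyme mix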
PfGluPho conf: confirmation of Plasmodium falciparum G6PD inhibitors; shares compounds with PfGluPho inh; hit rate 34% among 2,400; recombinant PfGluPho, NADPH-diaphorase-resazurin fluorescence; inhibition, % at 20 µM;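 active = inhibition of at least 50% at 20 µM in any single replicate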
Diaphorase 10uM: diaphorase inhibition or oxidation at 10 uM NADPH; shares compounds with PfGluPho inh; diaphorase-coupled resazurin reduction, fluorescence, NADPH 10 uM; inhibition, % at 20 µM; hit rate 39% among 820; AID 504862;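 active = average inhibition reaching 50% or more with the compound at 20 µM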;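 also: resorufin red fluorescence formed as diaphorase reduces resazurin using NADPH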
Diaph ctr 30uM: diaphorase inhibition or oxidation at 30 uM NADPH. shares compounds with PfGluPho inh. inhibition, % at 20 µM. hit rate 29% among 820. AID 504863. Diaphorase/resazurin coupled assay, resorufin fluorescence;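 active = inhibition averaging 50% or more, tested at 20 µM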
Of the large screens only hits and unclear results are named; the others gave an inactive call (follow-up assays come after a bar, where shown).

COc1cc(/C=N/N2CCN(C3c4ccccc4-c4ccccc43)CC2)cc(OC)c1O	PfGluPho inh 76 | PfGluPho conf inactive
NS(=O)(=O)c1ccc(NC(=O)COC(=O)Cc2ccc(Cl)cc2)cc1	none (no result: Diaph act CS, Diaphorase inh, G6PDH counter)
COC(=O)[C@@]1(Cc2ccc(F)cc2)[C@H]2c3cc(C(=O)N4CCCC4)n(CCO)c3C[C@H]2CN1C(=O)c1ccccc1	none
O=S(=O)(Nc1ncccn1)c1ccc(Nc2ncnc3ccccc23)cc1	none
O=C(c1nnsc1S(=O)c1ccc(Cl)cc1)N1CCOCC1 (centres undefined)	none
C#CCOCCOCCOCCNc1nc(N2CCN(C(=O)Cn3cc(CCCN=C(N)N)nn3)CC2)nc(N2CCN(C(=O)[C@H]([C@@H](C)O)n3cc(CCCCN)nn3)CC2)n1	none (no result: Diaph act CS, Diaphorase inh, G6PDH counter)
CCN(CC)S(=O)(=O)c1ccc(NC(=O)CN(c2ccc(OC)cc2OC)S(C)(=O)=O)cc1	none
COc1ccc(C(=O)Nc2nnc(S(=O)(=O)N(C)Cc3ccccc3)s2)cc1	PfGluPho inh 71 (no result: Diaph act CS, Diaphorase inh, G6PDH counter) | PfGluPho conf inactive
N#Cc1ccccc1OCC(=O)OCC(=O)NCc1ccc2c(c1)OCO2	none (no result: Diaph act CS, Diaphorase inh, G6PDH counter)
COc1ccc(NS(=O)(=O)c2cc(N)ccc2N2CCCCC2)cc1	none (no result: Diaph act CS, Diaphorase inh, G6PDH counter)
S=c1[nH]nc(-c2ccc3ccccc3n2)n1-c1ccccc1Cl	PfGluPho inh 63 | PfGluPho conf inactive
O=C(Nc1ccccc1)c1nnsc1S(=O)c1ccc(Cl)cc1 (centres undefined)	PfGluPho inh 64 | PfGluPho conf inactive
CCC(=O)N1CCc2cc(S(=O)(=O)N3CCN(c4ccccc4)CC3)ccc21	none (no result: Diaph act CS, Diaphorase inh, G6PDH counter)
NC(=S)NN=C1c2cc(Cl)ccc2-c2c1cc(Cl)cc2[N+](=O)[O-]	none (no result: Diaph act CS, Diaphorase inh, G6PDH counter)
Cc1c(Cc2ccc3c(c2)OCO3)sc(NC(=O)c2cccc3ccccc23)c1C(N)=O	PfGluPho inh 86.5 | PfGluPho conf inactive
COc1ccccc1NS(=O)(=O)c1cc(N)ccc1N1CCCC1	PfGluPho inh 70 (no result: Diaph act CS, Diaphorase inh, G6PDH counter) | PfGluPho conf inactive
CCOc1ccc(C(C)NC(=S)NC2CCCCC2)cc1OCC (centres undefined)	none
N#Cc1cn(CCOc2ccc(F)cc2)c2ccccc12	PfGluPho inh 83.5 | PfGluPho conf inactive
On1onc2c3cc(-c4ccccc4)nc3ccc21	PfGluPho inh 90 | PfGluPho conf inactive
CN(Cc1ccco1)S(=O)(=O)c1nnc(NC(=O)c2cccc(Cl)c2)s1	PfGluPho inh 86 (no result: Diaph act CS, Diaphorase inh, G6PDH counter) | PfGluPho conf inactive
COc1cc(N=Nc2c(C)n(C)n(-c3ccccc3)c2=O)ccc1N	none
CN(Cc1cccc(F)c1)C(=O)c1cc(S(=O)(=O)N2CCOCC2)ccc1N1CCCC1	none (no result: Diaph act CS, Diaphorase inh, G6PDH counter)
Cc1cc(C)nc(NNS(=O)(=O)c2ccc(Cl)cc2)n1	PfGluPho inh 59 (no result: Diaph act CS, Diaphorase inh, G6PDH counter) | PfGluPho conf inactive
COc1cc(/C=N/N2C(C)CCCC2C)cc(OC)c1O (centres undefined)	PfGluPho inh 84 (no result: Diaph act CS, Diaphorase inh, G6PDH counter) | PfGluPho conf inactive
COc1ccc(Nc2nc(S(=O)(=O)c3ccc(C)cc3)c(Cl)s2)cc1	none
CN(C(=O)C=Cc1ccccc1)c1ccccc1	none (no result: Diaph act CS, Diaphorase inh, G6PDH counter)
CCOC(=O)c1sc(NC(=O)C(C)C)c(C#N)c1C	PfGluPho inh 68.1 | PfGluPho conf inactive
Cc1ccc(NC(=O)[C@H](C)NC(=O)C2CCN(C(=O)[C@H](CC(C)C)NC(=O)OC(C)(C)C)CC2)cc1	none (no result: Diaph act CS, Diaphorase inh, G6PDH counter)
O=C1Nc2cc(C(=O)NCCCN3CCCC3)ccc2S/C1=C/c1ccccc1F	none (no result: Diaph act CS, Diaphorase inh, G6PDH counter)
O=c1cc(-c2ccccc2)oc2cc(O)c(O)c(O)c12	PfGluPho inh 102 (no result: Diaph act CS, Diaphorase inh, G6PDH counter) | PfGluPho conf 95 | Diaphorase 10uM 94 | Diaph ctr 30uM 81
CC1C(=O)CCC1(C(=O)O)c1ccccc1 (centres undefined)	none
Cn1c(=O)c2[nH]c(-c3ccccc3)c(O)c2n(C)c1=O	PfGluPho inh 71 | PfGluPho conf 59 | Diaphorase 10uM inactive | Diaph ctr 30uM inactive
Cc1nc(NC(=O)C2CCCC2)sc1Cc1ccc2c(c1)OCO2	none
COc1ccc(-c2nc3ccccc3[nH]2)cc1	PfGluPho inh 61 | PfGluPho conf inactive
CCN1CCCC1CNC(=O)c1ccc2c(c1)NC(=O)/C(=C\c1ccc(C)cc1)S2 (centres undefined)	PfGluPho inh 117 (no result: Diaph act CS, Diaphorase inh, G6PDH counter) | PfGluPho conf 104 | Diaphorase 10uM inactive | Diaph ctr 30uM inactive
Cc1ccc(NC(=O)CN(C)C(=O)Nc2ccc(C)cc2)cc1	none (no result: Diaph act CS, Diaphorase inh, G6PDH counter)
